From ChEMBL document CHEMBL4818983, “Structure-activity relationship and hypoglycemic activity of tricyclic matrines with advantage of treating diabetic nephropathy” (Eur J Med Chem, 2020) come the findings set out here.

The structures appear in SMILES notation.

The subject of this experiment is HepG2. Put plainly: Increase in glucose consumption in human HepG2 cells assessed as Gx/GDMSO ratio at 25 uM by glucose oxidase assay. It is filed as functional. In outline:
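HepG2 glucose consumption screen. Test compounds at 25 μM, metformin at 5 mM. Activity expressed as ratio of glucose consumption to DMSO-treated cells (Gx/G_DMSO).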
As to `CCCC[C@@H]1[C@H]2CCCN3CCC[C@@H](CN1S(=O)(=O)c1ccc(C)cc1)[C@@H]23`, the Ratio was 1.03.

As for `O=C(O)C[C@@H]1[C@H]2CCCN3CCC[C@@H](CN1S(=O)(=O)c1cccc(C(F)(F)F)c1)[C@@H]23`, the Ratio is 1.06.

`O=S(=O)(c1ccccc1C(F)(F)F)N1C[C@H]2CCCN3CCC[C@@H]([C@H]23)[C@H]1CCCCO`: the Ratio is listed as 1.24.

In the case of `O=S(=O)(c1ccc(C(F)(F)F)cc1)N1C[C@H]2CCCN3CCC[C@@H]([C@H]23)[C@H]1CCCCO`, the Ratio was 1.06.

In the case of `Nc1nnc(CCC[C@@H]2[C@H]3CCCN4CCC[C@@H](CN2S(=O)(=O)c2ccc(C(F)(F)F)cc2)[C@@H]34)o1`, the Ratio is 1.18.

Turning to `Cc1ccc(S(=O)(=O)N2C[C@H]3CCCN4CCC[C@@H]([C@H]34)[C@H]2CCCCO)cc1`, the Ratio is 1.12.

As to `Cc1ccc(S(=O)(=O)N2C[C@@H]3CCCN4CCC[C@@H]([C@H]34)[C@H]2CCCCO)cc1`, the Ratio is listed as 1.16.

Take `CCCC[C@@H]1[C@H]2CCCN3CCC[C@@H](CN1C(=O)Nc1ccccc1C(F)(F)F)[C@@H]23`: the Ratio was found to be 1.03.

On to `CCCC[C@@H]1[C@H]2CCCN3CCC[C@@H](CN1C(=O)Nc1cccc(C(F)(F)F)c1)[C@@H]23`, for which the Ratio amounted to 1.

As to `CCCC[C@@H]1[C@H]2CCCN3CCC[C@H](CN1S(=O)(=O)c1cccc(C(F)(F)F)c1)[C@@H]23`, the Ratio is on record as 1.2.

Turning to `CCCC[C@@H]1[C@H]2CCCN3CCC[C@@H](CN1C(=O)Nc1cccc(C)c1)[C@@H]23`, the Ratio is 1.32.

For the compound `CN(C)c1nnc(CCC[C@@H]2[C@H]3CCCN4CCC[C@@H](CN2S(=O)(=O)c2cccc(C(F)(F)F)c2)[C@@H]34)s1`, the Ratio is recorded as 0.97.

As for `O=C1C=CC[C@@H]2[C@H]3CCCN4CCC[C@@H](CN12)[C@@H]34` [SOPHOCARPINE], the Ratio came to 1.11.

Turning to `CC[C@@H]1[C@H]2CCCN3CCC[C@@H](CN1S(=O)(=O)c1ccccc1C(F)(F)F)[C@@H]23`, the Ratio was 1.26.

As for `CCCC[C@@H]1[C@H]2CCCN3CCC[C@H](CN1S(=O)(=O)c1ccc(C(F)(F)F)cc1)[C@@H]23`, the Ratio turned out to be 1.17.

For `Nc1nnc(CCC[C@@H]2[C@H]3CCCN4CCC[C@@H](CN2S(=O)(=O)c2cccc(C(F)(F)F)c2)[C@@H]34)s1`, the Ratio worked out at 1.04.

For `CCCC[C@@H]1[C@H]2CCCN3CCC[C@H](CN1S(=O)(=O)c1ccccc1C(F)(F)F)[C@@H]23`, the Ratio was 1.26.

Consider `CCCC[C@@H]1[C@H]2CCCN3CCC[C@@H](CN1C(=O)Nc1ccc(C(F)(F)F)cc1)[C@@H]23`, for which the Ratio was 1.08.

`CCCC[C@@H]1[C@H]2CCCN3CCC[C@@H](CN1S(=O)(=O)c1ccccc1C(F)(F)F)[C@@H]23`: the Ratio is 1.01.

On to `CC[C@@H]1[C@H]2CCCN3CCC[C@@H](CN1S(=O)(=O)c1ccc(C(F)(F)F)cc1)[C@@H]23`, for which the Ratio stood at 1.32.

Turning to `COC(=O)CCC[C@@H]1[C@H]2CCCN3CCC[C@H](CN1S(=O)(=O)c1cccc(C(F)(F)F)c1)[C@@H]23`, the Ratio worked out at 1.21.

In the case of `CCCC[C@@H]1[C@H]2CCCN3CCC[C@@H](CN1C(=O)Nc1ccc(OC(F)(F)F)cc1)[C@@H]23`, the Ratio is 1.07.

As to `CC(=O)Nc1nnc(CCC[C@@H]2[C@H]3CCCN4CCC[C@@H](CN2S(=O)(=O)c2cccc(C(F)(F)F)c2)[C@@H]34)s1`, the Ratio came out at 0.89.

`CCCC[C@@H]1[C@H]2CCCN3CCC[C@@H](CN1C(=O)Nc1ccc(F)cc1)[C@@H]23`: the Ratio was found to be 1.02.

`O=C(O)CCC[C@@H]1[C@H]2CCCN3CCC[C@H](CN1S(=O)(=O)c1ccccc1C(F)(F)F)[C@@H]23`: the Ratio is given as 1.12.

Turning to `O=S(=O)(c1cccc(C(F)(F)F)c1)N1C[C@H]2CCCN3CCC[C@@H]([C@H]23)[C@H]1CCCCO`, the Ratio came out at 1.25.

Regarding `O=C(O)CCC[C@@H]1[C@H]2CCCN3CCC[C@H](CN1S(=O)(=O)c1cccc(C(F)(F)F)c1)[C@@H]23`, the Ratio is listed as 1.16.

As for `CNc1nnc(CCC[C@@H]2[C@H]3CCCN4CCC[C@@H](CN2S(=O)(=O)c2cccc(C(F)(F)F)c2)[C@@H]34)s1`, the Ratio is recorded as 0.86.

`O=C(O)CCC[C@@H]1[C@H]2CCCN3CCC[C@@H](CN1S(=O)(=O)c1ccc(C(F)(F)F)cc1)[C@@H]23`: the Ratio came out at 1.03.

`O=S(=O)(c1ccc(C(F)(F)F)cc1)N1C[C@@H]2CCCN3CCC[C@@H]([C@H]23)[C@H]1CCCCN=C=S`: the Ratio is given as 1.02.

Turning to `O=C(O)CCC[C@@H]1[C@H]2CCCN3CCC[C@H](CN1S(=O)(=O)c1ccc(C(F)(F)F)cc1)[C@@H]23`, the Ratio was 0.99.

As to `COC(=O)CCC[C@@H]1[C@H]2CCCN3CCC[C@H](CN1S(=O)(=O)c1ccc(C)cc1)[C@@H]23`, the Ratio worked out at 1.14.

Consider `O=S(=O)(c1ccc(C(F)(F)F)cc1)N1C[C@@H]2CCCN3CCC[C@@H]([C@H]23)[C@H]1CCCCO`, for which the Ratio is 1.04.

Take `O=C1CCC[C@@H]2[C@H]3CCCN4CCC[C@@H](CN12)[C@@H]34` [MATRINE]: the Ratio was 1.26.

For `COC(=O)CCC[C@@H]1[C@H]2CCCN3CCC[C@H](CN1S(=O)(=O)c1ccc(C(F)(F)F)cc1)[C@@H]23`, the Ratio worked out at 1.13.

Regarding `CCCC[C@@H]1[C@H]2CCCN3CCC[C@@H](CN1C(=O)Nc1ccccc1C)[C@@H]23`, the Ratio is 1.3.

Take `CCCC[C@@H]1[C@H]2CCCN3CCC[C@H](CN1S(=O)(=O)c1ccc(C)cc1)[C@@H]23`: the Ratio was determined as 1.07.

Regarding `CCCC[C@@H]1[C@H]2CCCN3CCC[C@@H](CN1C(=O)Nc1ccc(C)cc1)[C@@H]23`, the Ratio came out at 1.04.

As for `Nc1nnc(CCC[C@@H]2[C@H]3CCCN4CCC[C@@H](CN2S(=O)(=O)c2cccc(C(F)(F)F)c2)[C@@H]34)o1`, the Ratio came to 1.34.

As for `Cc1ccc(S(=O)(=O)N2C[C@@H]3CCCN4CCC[C@@H]([C@H]34)[C@H]2CCCC(=O)O)cc1`, the Ratio amounted to 0.87.

Consider `CCCC[C@@H]1[C@H]2CCCN3CCC[C@@H](CN1C(=O)Nc1c(C)cccc1C)[C@@H]23`, for which the Ratio was found to be 1.14.

As to `O=C1CCC[C@@H]2[C@H]3CCCN4CCC[C@H](CN12)[C@@H]34` [SOPHORIDINE], the Ratio came to 1.22.

As to `CCNc1nnc(CCC[C@@H]2[C@H]3CCCN4CCC[C@@H](CN2S(=O)(=O)c2ccc(C)cc2)[C@@H]34)s1`, the Ratio was 0.79.

For `COC(=O)CCC[C@@H]1[C@H]2CCCN3CCC[C@H](CN1S(=O)(=O)c1ccccc1C(F)(F)F)[C@@H]23`, the Ratio is recorded as 1.23.
